# Assay: Toxicity liver stage against HepG2, at 10uM
# Type: cell-based
# Set-up: test concentration 10 uM, cell line HepG2-A16-CD81EGFP
# Conditions: human, HepG2-A16-CD81EGFP cells; read-out: INHIBITION
# Method in brief: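 Uninfected HepG2-A16-CD81EGFP cells, 3 × 10^3 per well, 1536-well, plated on prespotted compound at 10 μM final, parasite-free screening media added to match infected plates; puromycin 10 μM positive, DMSO 0.5% negative; run in parallel with 48 h PbLuc assay at 37 °C, 5% CO2; viability by CellTiter-Glo luminescence, normalized to controls.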
row,SMILES,cytotoxicity at 10 µM
1,O=C(NS(=O)(=O)c1ccccc1)c1ccccc1F,11.4%
2,CC[C@H]1CN2CC[C@H]1C[C@@H]2CNCc1cccc(C#N)c1,5.96%
3,Cc1nc(-c2ccc(S(=O)(=O)N3CCOCC3)cc2)co1,-9.52%
4,O=C(N[C@H]1CCCC[C@@H]1O)c1ccc(-c2nc3ccccc3[nH]2)cc1,-1.43%
5,CC(=O)c1cccc(NC(=O)C2CN(S(=O)(=O)C3CC3)C2)c1,3.62%
6,COC(=O)c1sccc1S(=O)(=O)NCCC(O)c1ccco1 (configuration not stated),-5.98%
7,CN(C)S(=O)(=O)N1CCN(c2cc(-n3cccc3)ncn2)CC1,0.781%
8,COc1ccc(CC(=O)Nc2c(C)nc(N3CCCC3)nc2C)cc1,2.05%
9,Cc1cccc(N2CC3(CCN(c4nncs4)C3)CC2=O)c1 (configuration not stated),0.179%
10,Fc1cnc(N2CCCC3(CCN(c4ncccn4)C3)C2)nc1 (configuration not stated),-113%
11,Cc1nn(CCCNC(=O)C2CCN(S(C)(=O)=O)CC2)c(Cl)c1Cl,-11.3%
12,CCn1nc(C)c(CN2CCNCC2)c1C,6.4%
13,CC(C)c1cc(C(=O)N2CCN(c3ncc4c(n3)CCOC4)CC2)on1,1.57%
14,Cc1ccnc(C2CN(Cc3cnn(-c4ccccc4C(=O)O)c3)C2)n1,6%
15,O=C(c1cc(-n2cccn2)ccc1Cl)N1CCCC(N2CCCC2)C1 (configuration not stated),1.86%
16,CNc1cc(C2CCCN2C(=O)CCc2cnn(C)c2C)ccn1 (configuration not stated),5.98%
17,O=C(CCn1c(C(F)F)cc2cccnc21)NC1CCCCC1,-27.9%
18,CC(C)CNC(=O)C1(Cc2ccccc2-c2cccs2)CCNC1 (configuration not stated),-31.2%
19,Cc1cc(-c2cnc(N3CCNC(=O)C3)nc2-c2ccoc2C)on1,-25.5%
20,CCC(=O)N1CCC1c1cc(NC2CCCC2)nc(C)n1 (configuration not stated),-7.61%
21,O=C(NC[C@]1(O)CN(Cc2ccccc2F)C[C@H]1O)c1cscn1,-12%

row,SMILES,cytotoxicity at 10 µM
1,CC(=O)N1CCCC1c1cccc(Cc2ccccc2F)n1 (configuration not stated),-1.44%
2,CC(C)CN1CCC(C(=O)NCCNC(=O)c2ccoc2)CC1,0.335%
3,COC(=O)N1CCC(NC(=O)c2cc(S(N)(=O)=O)ccc2C)CC1,-1.22%
4,CN(Cc1cccs1)C(=O)CN1C(=O)c2cc(Cl)c(Cl)cc2C1=O,-6.13%
5,Cc1ccc(CNC(C)(C)c2noc(C(C)(C)C)n2)o1,-9.02%
6,CCC(C)(CC(=O)OC)NCc1c(C)noc1C (configuration not stated),-3.19%
7,COc1ccccc1CC(C)CC(=O)N(C)Cc1cc(C)on1 (configuration not stated),3.8%
8,Cc1ccc(Cl)cc1NS(=O)(=O)c1cc(C(N)=O)n(C)c1,3.8%
9,O=C1NCCCCC1NC(=O)C1(c2ccc3c(c2)OCCO3)CCCC1 (configuration not stated),0.969%
10,CCCC(C#N)NC(=O)CCCOc1cccc(C(C)=O)c1 (configuration not stated),-46.2%
11,O=C(NCCOc1ccc(Cl)cn1)Nc1nccs1,11.3%
12,COC(=O)N1CCCC(NC(=O)NCc2cccc(C)n2)C1 (configuration not stated),-8.62%
13,O=C(NCC(O)COc1ccc(C(F)(F)F)cc1)Nc1nncs1 (configuration not stated),-14.2%
14,N#Cc1cccnc1NCCNC(=O)N1CCSCC1,-1.22%
15,O=C(NCCn1ccnc1)c1cc(Br)c[nH]1,-5.2%
16,CC(C)(C#N)CCCS(=O)(=O)c1nccn1-c1cccc(F)c1,-1.12%
17,COCC(=O)NC(c1ccc(Cl)cc1)c1noc(C)n1 (configuration not stated),6.66%
18,N#CCCN(Cc1ccccn1)C(=O)Nc1cccnc1,0.525%
19,CC(NCCn1c(=O)oc2ccccc21)c1ccccn1 (configuration not stated),-7.1%
20,O=C(O)c1ccc(S(=O)(=O)Nc2ccccc2F)c(F)c1,5.51%
21,O=C(c1ccc(F)c(F)c1)N1CCC[C@]2(C[C@@H](OCC3CC3)CO2)C1,-70.1%

row,SMILES,cytotoxicity at 10 µM
1,CC(C)NC(=O)C1CN(C(=O)Nc2ccc(F)cc2)CC12CCOCC2 (configuration not stated),-80.9%
2,Cc1noc(C)c1CN1CCO[C@H]2CN(Cc3cccnc3)C[C@H]21,-2.61%
3,COCC(=O)N1CC[C@@H](N2CCOCC2)[C@@H]1Cc1ccccc1,-3.06%
4,CC[C@H](CO)NC(=O)c1coc(COc2cccc(F)c2F)n1,3.08%
5,CCn1cncc1Cn1cccc(C(F)(F)F)c1=O,-20.7%
6,Cc1ccc(-c2nc(CNS(=O)(=O)N(C)C)[nH]c2-c2ccccn2)cc1,-0.678%
7,COc1ccc(CN(C)C(=O)c2nnc(CN(C)C)o2)cc1,-3.42%
8,CCOC(=O)CNC(=O)N1CCOC(CCc2ccccc2)C1 (configuration not stated),-4.41%
9,Cc1ccsc1CN(CCN(C)C)C(=O)c1ccccc1C#N,-119%
10,CCc1cc(-c2cc[nH]n2)nc(N2CCCC2)n1,0.255%
11,Cc1ncsc1CN1CCn2nc(CCC(=O)N3CCCC3)cc2C1,-22.2%
12,COC(=O)c1cccc(CN(C)C(C)c2ccccn2)c1 (configuration not stated),5.85%
13,CCC1CN(C(=O)c2ccccc2C(C)=O)CCN1C(C)C (configuration not stated),0.684%
14,CCSCC(C)NCc1nn(C)c2ccc(C)cc12 (configuration not stated),1.71%
15,COC(=O)[C@@H](NC(=O)c1coc(COc2cccc(F)c2F)n1)C(C)C,1.31%
16,Cc1ncc(CNC2CC(=O)N(CCc3ccc(F)cc3)C2)n1C (configuration not stated),-0.309%
17,C[C@H](NC(=O)C1(N(C)Cc2ccccc2)Cc2ccccc2C1)C(N)=O,0.521%
18,NC(=O)c1csc(N2C[C@@H](CN3CCCCC3)[C@@H](CO)C2)n1,-1.39%
19,N#Cc1ccc(NCc2cc3n(n2)CCCN(C(=O)C2CCC2)C3)nc1,-127%
20,c1cc(-c2cn[nH]c2)ccc1CN1CCNCC1,0.866%
21,Cc1ccccc1CN(CCO)Cc1ncc[nH]1,-3.97%

row,SMILES,cytotoxicity at 10 µM
1,CCNC(=O)[C@@H]1C[C@@H](n2cc(CC3CCCCC3)nn2)CN1,5.42%
2,COCc1cc(CNC(=O)c2cccc3c2OCC3)n[nH]1,8.97%
3,COc1ccc(CNCC(O)c2cccc(O)c2)cc1Br (configuration not stated),-3.86%
4,Cc1cc(C)c(CNC(=O)CC2CCCO2)c(=O)[nH]1 (configuration not stated),-10.7%
5,Cc1nccc(C(=O)NC(CN2CCCC2=O)c2ccccc2)n1 (configuration not stated),8.01%
6,Cc1cc(CN2CCN(C(=O)NC(C)c3ccncc3)CC2)on1 (configuration not stated),-5.66%
7,CC(Cn1cccn1)NC(=O)Nc1nnc(C2CC2)s1 (configuration not stated),-1.71%
8,Cc1nc(C2CCCN(C(=O)c3ccc(Cn4cccn4)o3)C2)no1 (configuration not stated),-6.38%
9,CCOc1ccc(Cl)c(C(=O)NCc2ccc(C(=O)NC)cc2)n1,-9.88%
10,COCC(O)CN(C)C(=O)NC1CCN(Cc2ccccn2)CC1 (configuration not stated),-0.0353%
11,COc1ncccc1NC(=O)NCC1CCS(=O)(=O)C1 (configuration not stated),-9.16%
12,CCC(CO)NCc1ccc(-c2ccc(F)cc2)o1 (configuration not stated),-5.67%
13,Cc1ccc(CN2C[C@H](OCCN(C)C)[C@H]3COC[C@H]32)o1,1.6%
14,Cc1ccc(CN2C[C@@H]3COC[C@H](C(=O)N4CCCCO4)[C@@H]3C2)o1,3.37%
15,Cc1cccc(CN2C(=O)CC[C@@H]3[C@H]2CCN3C(=O)c2ccsc2)n1,-85.7%
16,O=C(c1ccc[nH]1)N1CCc2c(COCC3CC3)cncc2C1,5.71%
17,CCOCC(=O)N1CCOCC2(CCN(c3ncccn3)C2)C1 (configuration not stated),-2.22%
18,Cn1cc(CN2CCC3(CC2)NC(=O)CC3c2ccncc2)cn1 (configuration not stated),-2.1%
19,CC(C)c1nn(C)cc1CNCc1cccnc1N(C)C,-1.96%
